Source: ChEMBL document CHEMBL1155459, “On-bead screening of a combinatorial fumaric acid derived peptide library yields antiplasmodial cysteine protease inhibitors with unusual peptide sequences” (J Med Chem, 2009)
Square brackets hold non-standard residues; d marks the D form. Peptide text beside a SMILES is read from it. * marks the point of attachment. Fumaroyl(AlaGlyPheOH) = C[C@H](NC(=O)/C=C/C(=O)*)C(=O)NCC(=O)N[C@@H](Cc1ccccc1)C(=O)O; Chg = N[C@H](C(=O)O)C1CCCCC1; Dap = NC[C@H](N)C(=O)O

How the values were obtained:
[1] = Inhibition of Plasmodium falciparum falcipain-2 after 12 hrs by fluorescence spectroscopy-based on-bead assay; set-up: concentration or dose not given beside the values; conditions: concentration not given here
Procedure, shortened: (§1)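 Library members on resin (PEGA, theoretical loading 0.40 mmol/g; added as DMSO suspension, 0.64 mM final inhibitor) preincubated with enzyme 12 h, then Cbz-Phe-Arg-AMC 40 μM added; AMC release followed by fluorescence (ex 380/em 460 nm). Kinetics compared with inhibitor-free amino-PEGA resin.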

[2] = target: Rhodesain (Trypanosoma brucei rhodesiense) (UniProt Q95PM0); assay: Inhibition of Trypanosoma brucei rhodesiense rhodesain after 12 hrs by fluorescence spectroscopy-based on-bead assay; set-up: concentration or dose not given beside the values; conditions: concentration not given here; procedure, shortened: as §1
Rhodesain (Trypanosoma brucei rhodesiense), sequence (Q95PM0 1-450): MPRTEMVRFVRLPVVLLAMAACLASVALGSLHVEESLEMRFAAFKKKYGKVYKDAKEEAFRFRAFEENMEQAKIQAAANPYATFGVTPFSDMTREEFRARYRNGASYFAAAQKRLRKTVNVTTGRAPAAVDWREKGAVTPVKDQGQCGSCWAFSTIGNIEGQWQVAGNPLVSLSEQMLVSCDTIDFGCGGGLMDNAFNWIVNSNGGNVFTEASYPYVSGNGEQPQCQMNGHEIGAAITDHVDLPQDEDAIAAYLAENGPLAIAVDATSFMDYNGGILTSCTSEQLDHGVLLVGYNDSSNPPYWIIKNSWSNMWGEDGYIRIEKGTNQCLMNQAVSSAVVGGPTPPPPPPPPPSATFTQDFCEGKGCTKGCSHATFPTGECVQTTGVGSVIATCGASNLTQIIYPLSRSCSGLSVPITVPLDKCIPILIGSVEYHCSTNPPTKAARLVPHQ

CC[C@H](C)[C@H](NC(=O)[C@H](CCC(N)=O)NC(=O)/C=C/C(=O)NCC(=O)NCC(=O)N[C@@H](Cc1ccccc1)C(=O)O)C(=O)N[C@@H](CC(C)C)C(=O)N[C@H](C(N)=O)C(C)C (HELM PEPTIDE1{[O=C(/C=C/C(=O)[*:2])NCC(=O)NCC(=O)N[C@@H](Cc1ccccc1)C(=O)O].Q.I.L.V.[am]}$$$$V2.0)
inhibition [1]: 44% | inhibition [2]: 52%

CC(=O)NC[C@H](NC(=O)/C=C/C(=O)NCC(=O)NCC(=O)N[C@@H](Cc1ccccc1)C(=O)O)C(=O)N[C@@H](Cc1ccccc1)C(=O)N[C@@H](C)C(=O)N[C@H](C(N)=O)C(C)C (HELM PEPTIDE1{[O=C(/C=C/C(=O)[*:2])NCC(=O)NCC(=O)N[C@@H](Cc1ccccc1)C(=O)O].[O=C([C@H](CN[*:3])N[*:1])[*:2]].F.A.V.[am]}|PEPTIDE2{[ac]}$PEPTIDE1,PEPTIDE2,2:R3-1:R2$$$V2.0)
inhibition [1]: 45% | inhibition [2]: 15%

CC(=O)NC[C@H](NC(=O)/C=C/C(=O)N[C@@H](C)C(=O)NCC(=O)N[C@@H](Cc1ccccc1)C(=O)O)C(=O)N[C@H](C(=O)N[C@H](C(=O)N[C@H](C(N)=O)C(C)C)C(C)C)c1ccccc1 (HELM PEPTIDE1{[C[C@H](NC(=O)/C=C/C(=O)[*:2])C(=O)NCC(=O)N[C@@H](Cc1ccccc1)C(=O)O].[O=C([C@H](CN[*:3])N[*:1])[*:2]].[Phg].V.V.[am]}|PEPTIDE2{[ac]}$PEPTIDE1,PEPTIDE2,2:R3-1:R2$$$V2.0)
inhibition [1]: 20% | inhibition [2]: 36%

CC(=O)NC[C@H](NC(=O)/C=C/C(=O)NCC(=O)NCC(=O)N[C@@H](Cc1ccccc1)C(=O)O)C(=O)N[C@H](C(=O)N[C@@H](C)C(=O)N[C@H](C(N)=O)C(C)C)c1ccccc1 (HELM PEPTIDE1{[O=C(/C=C/C(=O)[*:2])NCC(=O)NCC(=O)N[C@@H](Cc1ccccc1)C(=O)O].[O=C([C@H](CN[*:3])N[*:1])[*:2]].[Phg].A.V.[am]}|PEPTIDE2{[ac]}$PEPTIDE1,PEPTIDE2,2:R3-1:R2$$$V2.0)
inhibition [1]: 37% | inhibition [2]: 36%

CC(C)C[C@H](NC(=O)[C@@H](NC(=O)[C@H](C)NC(=O)/C=C/C(=O)NCC(=O)NCC(=O)N[C@@H](Cc1ccccc1)C(=O)O)C1CCCCC1)C(=O)N[C@H](C(N)=O)C(C)C (HELM PEPTIDE1{[O=C(/C=C/C(=O)[*:2])NCC(=O)NCC(=O)N[C@@H](Cc1ccccc1)C(=O)O].A.[O=C([C@@H](N[*:1])C1CCCCC1)[*:2]].L.V.[am]}$$$$V2.0)
inhibition [1]: 43% | inhibition [2]: 60%

CC(C)[C@H](NC(=O)[C@H](C)NC(=O)[C@@H](NC(=O)[C@H](CCC(N)=O)NC(=O)/C=C/C(=O)NCC(=O)NCC(=O)N[C@@H](Cc1ccccc1)C(=O)O)C1CCCCC1)C(N)=O (HELM PEPTIDE1{[O=C(/C=C/C(=O)[*:2])NCC(=O)NCC(=O)N[C@@H](Cc1ccccc1)C(=O)O].Q.[O=C([C@@H](N[*:1])C1CCCCC1)[*:2]].A.V.[am]}$$$$V2.0)
inhibition [1]: 40% | inhibition [2]: 31%

CC(C)C[C@H](NC(=O)[C@@H](NC(=O)[C@H](CC(N)=O)NC(=O)/C=C/C(=O)N[C@@H](C)C(=O)NCC(=O)N[C@@H](Cc1ccccc1)C(=O)O)C1CCCCC1)C(=O)N[C@H](C(N)=O)C(C)C (HELM PEPTIDE1{[C[C@H](NC(=O)/C=C/C(=O)[*:2])C(=O)NCC(=O)N[C@@H](Cc1ccccc1)C(=O)O].N.[O=C([C@@H](N[*:1])C1CCCCC1)[*:2]].L.V.[am]}$$$$V2.0)
inhibition [1]: 40% | inhibition [2]: 66%

CC[C@H](C)[C@H](NC(=O)[C@H](Cc1ccccc1)NC(=O)/C=C/C(=O)NCC(=O)NCC(=O)N[C@@H](Cc1ccccc1)C(=O)O)C(=O)N[C@@H](CC(C)C)C(=O)N[C@H](C(N)=O)C(C)C (HELM PEPTIDE1{[O=C(/C=C/C(=O)[*:2])NCC(=O)NCC(=O)N[C@@H](Cc1ccccc1)C(=O)O].F.I.L.V.[am]}$$$$V2.0)
inhibition [1]: 58% | inhibition [2]: 73%

CC[C@H](C)[C@H](NC(=O)[C@H](C)NC(=O)/C=C/C(=O)NCC(=O)NCC(=O)N[C@@H](Cc1ccccc1)C(=O)O)C(=O)N[C@@H](C)C(=O)N[C@H](C(N)=O)C(C)C (HELM PEPTIDE1{[O=C(/C=C/C(=O)[*:2])NCC(=O)NCC(=O)N[C@@H](Cc1ccccc1)C(=O)O].A.I.A.V.[am]}$$$$V2.0)
inhibition [1]: 54% | inhibition [2]: 31%

CC(C)[C@H](NC(=O)[C@H](C)NC(=O)[C@H](Cc1ccccc1)NC(=O)[C@H](CC(N)=O)NC(=O)/C=C/C(=O)NCC(=O)NCC(=O)N[C@@H](Cc1ccccc1)C(=O)O)C(N)=O (HELM PEPTIDE1{[O=C(/C=C/C(=O)[*:2])NCC(=O)NCC(=O)N[C@@H](Cc1ccccc1)C(=O)O].N.F.A.V.[am]}$$$$V2.0)
inhibition [1]: 61% | inhibition [2]: 66%

CC(C)C[C@H](NC(=O)[C@@H](NC(=O)[C@H](CCC(N)=O)NC(=O)/C=C/C(=O)N[C@@H](C)C(=O)NCC(=O)N[C@@H](Cc1ccccc1)C(=O)O)c1ccccc1)C(=O)N[C@H](C(N)=O)C(C)C (HELM PEPTIDE1{[C[C@H](NC(=O)/C=C/C(=O)[*:2])C(=O)NCC(=O)N[C@@H](Cc1ccccc1)C(=O)O].Q.[Phg].L.V.[am]}$$$$V2.0)
inhibition [1]: 30% | inhibition [2]: 68%

CC(C)[C@H](NC(=O)[C@@H](NC(=O)[C@H](Cc1ccccc1)NC(=O)[C@H](CCC(N)=O)NC(=O)/C=C/C(=O)NCC(=O)NCC(=O)N[C@@H](Cc1ccccc1)C(=O)O)C(C)C)C(N)=O (HELM PEPTIDE1{[O=C(/C=C/C(=O)[*:2])NCC(=O)NCC(=O)N[C@@H](Cc1ccccc1)C(=O)O].Q.F.V.V.[am]}$$$$V2.0)
inhibition [1]: 51% | inhibition [2]: 42%

CC[C@H](C)[C@H](NC(=O)[C@H](C)NC(=O)/C=C/C(=O)N[C@@H](C)C(=O)NCC(=O)N[C@@H](Cc1ccccc1)C(=O)O)C(=O)N[C@H](C(=O)N[C@H](C(N)=O)C(C)C)C(C)C (HELM PEPTIDE1{[C[C@H](NC(=O)/C=C/C(=O)[*:2])C(=O)NCC(=O)N[C@@H](Cc1ccccc1)C(=O)O].A.I.V.V.[am]}$$$$V2.0)
inhibition [1]: 30% | inhibition [2]: 34%

CC(C)[C@H](NC(=O)[C@H](C)NC(=O)[C@@H](NC(=O)[C@H](Cc1ccccc1)NC(=O)/C=C/C(=O)N[C@@H](C)C(=O)NCC(=O)N[C@@H](Cc1ccccc1)C(=O)O)c1ccccc1)C(N)=O (HELM PEPTIDE1{[C[C@H](NC(=O)/C=C/C(=O)[*:2])C(=O)NCC(=O)N[C@@H](Cc1ccccc1)C(=O)O].F.[Phg].A.V.[am]}$$$$V2.0)
inhibition [1]: 34% | inhibition [2]: 47%

CC(=O)NC[C@H](NC(=O)/C=C/C(=O)N[C@@H](C)C(=O)NCC(=O)N[C@@H](Cc1ccccc1)C(=O)O)C(=O)N[C@H](C(=O)N[C@H](C(=O)N[C@H](C(N)=O)C(C)C)C(C)C)C1CCCCC1 ({Fumaroyl(AlaGlyPheOH)}-[Dap](Ac)[Chg]VV-NH2)
inhibition [1]: 40% | inhibition [2]: 46%

CC(=O)NC[C@H](NC(=O)/C=C/C(=O)NCC(=O)NCC(=O)N[C@@H](Cc1ccccc1)C(=O)O)C(=O)N[C@H](C(=O)N[C@@H](CC(C)C)C(=O)N[C@H](C(N)=O)C(C)C)c1ccccc1 (HELM PEPTIDE1{[O=C(/C=C/C(=O)[*:2])NCC(=O)NCC(=O)N[C@@H](Cc1ccccc1)C(=O)O].[O=C([C@H](CN[*:3])N[*:1])[*:2]].[Phg].L.V.[am]}|PEPTIDE2{[ac]}$PEPTIDE1,PEPTIDE2,2:R3-1:R2$$$V2.0)
inhibition [1]: 38% | inhibition [2]: 66%

CC(=O)NC[C@H](NC(=O)/C=C/C(=O)N[C@@H](C)C(=O)NCC(=O)N[C@@H](Cc1ccccc1)C(=O)O)C(=O)N[C@@H](Cc1ccccc1)C(=O)N[C@H](C(=O)N[C@H](C(N)=O)C(C)C)C(C)C (HELM PEPTIDE1{[C[C@H](NC(=O)/C=C/C(=O)[*:2])C(=O)NCC(=O)N[C@@H](Cc1ccccc1)C(=O)O].[O=C([C@H](CN[*:3])N[*:1])[*:2]].F.V.V.[am]}|PEPTIDE2{[ac]}$PEPTIDE1,PEPTIDE2,2:R3-1:R2$$$V2.0)
inhibition [1]: 32% | inhibition [2]: 44%

CC(C)C[C@H](NC(=O)[C@@H](NC(=O)[C@H](Cc1ccccc1)NC(=O)/C=C/C(=O)NCC(=O)NCC(=O)N[C@@H](Cc1ccccc1)C(=O)O)c1ccccc1)C(=O)N[C@H](C(N)=O)C(C)C (HELM PEPTIDE1{[O=C(/C=C/C(=O)[*:2])NCC(=O)NCC(=O)N[C@@H](Cc1ccccc1)C(=O)O].F.[Phg].L.V.[am]}$$$$V2.0)
inhibition [1]: 40% | inhibition [2]: 71%

CC(C)C[C@H](NC(=O)[C@H](CC(N)=O)NC(=O)/C=C/C(=O)N[C@@H](C)C(=O)NCC(=O)N[C@@H](Cc1ccccc1)C(=O)O)C(=O)N[C@H](C(=O)N[C@H](C(N)=O)C(C)C)C(C)C (HELM PEPTIDE1{[C[C@H](NC(=O)/C=C/C(=O)[*:2])C(=O)NCC(=O)N[C@@H](Cc1ccccc1)C(=O)O].N.L.V.V.[am]}$$$$V2.0)
inhibition [1]: 43% | inhibition [2]: 50%

CC(C)C[C@H](NC(=O)[C@@H](NC(=O)[C@H](Cc1ccccc1)NC(=O)/C=C/C(=O)N[C@@H](C)C(=O)NCC(=O)N[C@@H](Cc1ccccc1)C(=O)O)C1CCCCC1)C(=O)N[C@H](C(N)=O)C(C)C (HELM PEPTIDE1{[C[C@H](NC(=O)/C=C/C(=O)[*:2])C(=O)NCC(=O)N[C@@H](Cc1ccccc1)C(=O)O].F.[O=C([C@@H](N[*:1])C1CCCCC1)[*:2]].L.V.[am]}$$$$V2.0)
inhibition [1]: 56% | inhibition [2]: 49%

CC(C)[C@H](NC(=O)[C@H](C)NC(=O)[C@@H](NC(=O)[C@H](C)NC(=O)/C=C/C(=O)NCC(=O)NCC(=O)N[C@@H](Cc1ccccc1)C(=O)O)c1ccccc1)C(N)=O (HELM PEPTIDE1{[O=C(/C=C/C(=O)[*:2])NCC(=O)NCC(=O)N[C@@H](Cc1ccccc1)C(=O)O].A.[Phg].A.V.[am]}$$$$V2.0)
inhibition [1]: 41% | inhibition [2]: 16%

CC[C@H](C)[C@H](NC(=O)[C@H](C)NC(=O)/C=C/C(=O)N[C@@H](C)C(=O)NCC(=O)N[C@@H](Cc1ccccc1)C(=O)O)C(=O)N[C@@H](C)C(=O)N[C@H](C(N)=O)C(C)C (HELM PEPTIDE1{[C[C@H](NC(=O)/C=C/C(=O)[*:2])C(=O)NCC(=O)N[C@@H](Cc1ccccc1)C(=O)O].A.I.A.V.[am]}$$$$V2.0)
inhibition [1]: 37% | inhibition [2]: 9%
